The values below come from ChEMBL document CHEMBL1156806, “Novel synthesis and structural characterization of a high-affinity paramagnetic kinase probe for the identification of non-ATP site binders by nuclear magnetic resonance” (J Med Chem, 2010).

The target in assay [1] is Tyrosine-protein kinase ABL1 (Homo sapiens, UniProt P00519). As to the kind of experiment: Inhibition of Abl 1. A digest of the protocol:
(§1)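 Commercial recombinant kinases with kinase-optimised fluorescent peptide substrate at 1.5 μM and ATP at each kinase's measured Km; enzyme below 50 nM final. 11-point titration in DMSO, […] to 5 nM final. Room temperature, 1-2 h, to 20-30% substrate phosphorylation. EDTA stop, then substrate/product electrophoretic separation. IC50 from a Hill-equation fit of percent inhibition.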

Assay [2] deals with Aurora kinase B (Homo sapiens, UniProt Q96GD4). The assay can be described thus: Inhibition of Aurora B. The method in brief: as §1
For assay [3], the target named is Tyrosine-protein kinase HCK (Homo sapiens, UniProt P08631). As to the kind of experiment: Inhibition of Hck. The method in brief:
as §1

The target of assay [4] is Protein kinase C beta type (Homo sapiens, UniProt P05771). The assay can be described thus: Inhibition of PKCbeta1.
In assay [5] the target is Ribosomal protein S6 kinase alpha-1 (Homo sapiens, UniProt Q15418). As to the kind of experiment: Inhibition of RSK1.
The target in assay [6] is Protein kinase C alpha type (Homo sapiens, UniProt P17252). As to the kind of experiment: Inhibition of PKCalpha. A digest of the protocol:
as §1

Assay [7] concerns the target T1, Proto-oncogene tyrosine-protein kinase Src (Homo sapiens, UniProt P12931). The assay can be described thus: Inhibition of AMP-PNP binding to ATP binding site of human SRC by saturation transfer difference spectra.
The target of assay [8] is Platelet-derived growth factor receptor alpha (Homo sapiens, UniProt P16234). As to the kind of experiment: Inhibition of PDGFRalpha. The method in brief: as §1
The target of assay [9] is Mitogen-activated protein kinase 1 (Homo sapiens, UniProt P28482). As to the kind of experiment: Inhibition of ERK2.
Assay [10] has as its target MAP kinase-activated protein kinase 2 (Homo sapiens, UniProt P49137). The assay can be described thus: Inhibition of MK2.
Assay [11] addresses Tyrosine-protein kinase Lyn (Homo sapiens, UniProt P07948). The assay can be described thus: Inhibition of Lyn A. The method in brief: as §1
Assay [12] concerns the target Cyclin-dependent kinase 2/cyclin A (Homo sapiens, UniProt P24941). The assay can be described thus: Inhibition of CDK2/Cyclin A. The class given is protein-complex assay.
For assay [13], the target named is Tyrosine-protein kinase Lck (Homo sapiens) (UniProt P06239). The assay can be described thus: Inhibition of AMP-PNP binding to ATP binding site of LCK by saturation transfer difference spectra. A digest of the protocol:
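Lck kinase domain in 25 mM HEPES (pH 7.5), 200 mM NaCl, 10 mM MgCl2, 1 mM DTT, 5% DMSO/95% D2O; 25 °C, 600 MHz. Ligand is in large excess over protein. Protein saturated at 0.78 ppm for 3 s with 60 G4 Gaussian cascade pulses of 50 ms, 1 ms apart. STD % is peak intensity in STD spectrum over 1D 1H reference.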

Assay [14] addresses T1, Proto-oncogene tyrosine-protein kinase Src. As to the kind of experiment: Inhibition of src kinase. A digest of the protocol:
as §1

Assay [15] concerns the target Casein kinase I isoform gamma-1 (Homo sapiens, UniProt Q9HCP0). As to the kind of experiment: Inhibition of CK1gamma1.
The target in assay [16] is Mitogen-activated protein kinase 14 (Homo sapiens, UniProt Q16539). As to the kind of experiment: Inhibition of p38alpha.
Assay [17] has as its target Vascular endothelial growth factor receptor 2 (Homo sapiens, UniProt P35968). As to the kind of experiment: Inhibition of KDR. A digest of the protocol:
as §1

The target of assay [18] is Tyrosine-protein kinase Fyn (Homo sapiens, UniProt P06241). The assay can be described thus: Inhibition of Fyn. The method in brief: as §1
Assay [19] deals with T2, Mitogen-activated protein kinase kinase kinase kinase 2 (Homo sapiens, UniProt Q12851).
T2 sequence (Q12851 whole entry): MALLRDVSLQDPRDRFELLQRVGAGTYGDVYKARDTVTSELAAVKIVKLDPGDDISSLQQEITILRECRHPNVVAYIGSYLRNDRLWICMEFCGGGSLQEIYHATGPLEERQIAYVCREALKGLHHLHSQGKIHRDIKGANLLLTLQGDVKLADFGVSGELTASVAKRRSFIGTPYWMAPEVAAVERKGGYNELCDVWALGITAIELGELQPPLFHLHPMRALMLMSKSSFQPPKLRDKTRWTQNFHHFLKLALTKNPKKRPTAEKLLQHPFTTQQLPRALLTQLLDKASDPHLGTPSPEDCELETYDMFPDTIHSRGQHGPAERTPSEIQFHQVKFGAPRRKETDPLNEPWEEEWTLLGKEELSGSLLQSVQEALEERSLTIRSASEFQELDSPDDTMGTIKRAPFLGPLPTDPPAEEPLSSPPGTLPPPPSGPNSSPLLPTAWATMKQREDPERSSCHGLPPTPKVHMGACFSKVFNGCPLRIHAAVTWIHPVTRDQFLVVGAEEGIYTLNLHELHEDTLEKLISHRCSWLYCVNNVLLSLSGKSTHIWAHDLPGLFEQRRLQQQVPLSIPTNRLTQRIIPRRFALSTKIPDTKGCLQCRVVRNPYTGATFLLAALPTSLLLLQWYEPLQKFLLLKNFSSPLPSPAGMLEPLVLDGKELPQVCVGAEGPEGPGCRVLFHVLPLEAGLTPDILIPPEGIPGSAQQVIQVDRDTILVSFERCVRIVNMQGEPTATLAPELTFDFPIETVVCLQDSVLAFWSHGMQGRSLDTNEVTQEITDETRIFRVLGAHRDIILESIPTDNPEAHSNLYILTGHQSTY
As to the kind of experiment: Inhibition of GCK. The method in brief: as §1

Assay [20] can be described thus: Inhibition of PKA.
Assay [21] deals with Cyclin-dependent kinase 1/cyclin B (Homo sapiens, UniProt P06493). The assay can be described thus: Inhibition of CDK1/Cyclin B. Format: protein-complex assay.
The target in assay [22] is T1, Proto-oncogene tyrosine-protein kinase Src. The assay can be described thus: Inhibition of staurosporine binding to ATP binding site of human SRC by saturation transfer difference spectra. A digest of the protocol:
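Human Src kinase domain (T250-L536, Sf21 insect-cell expressed, His6-tagged, Ni-NTA then gel filtration). NMR buffer 20 mM HEPES (pH 7.5), 200 mM NaCl, 5 mM MgCl2, 2 mM DTT, 2% DMSO/98% D2O; 25 °C, 600 MHz. Saturation at 0.78 ppm for 3 s (60 × 50 ms G4 pulses). STD % is STD over 1D reference intensity.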

For assay [23], the target named is Tyrosine-protein kinase Lck (Homo sapiens) (UniProt P06239). As to the kind of experiment: Binding affinity to LCK assessed as reduction of compound relaxation intensity ratio at 100 uM by NMR method. The method in brief: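 Lck kinase domain in 25 mM HEPES (pH 7.5), 200 mM NaCl, 10 mM MgCl2, 1 mM DTT, 5% DMSO/95% D2O; 25 °C, 600 MHz cryoprobe. T1ρ spectra at 10 and 200 ms spin-lock, 128 scans each. Ratio is the 200 ms over 10 ms resonance intensity, compared between spin-labelled probe and its reduced form.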

The target of assay [24] is T1, Proto-oncogene tyrosine-protein kinase Src. The assay can be described thus: Inhibition of src kinase by functional activity assay of the Src kinase domain.

Molecules are shown by their SMILES. Activity calls are given as the source filed them. The rule behind the calls is not given here.

T1 sequence (P12931 2-536 limits assumed): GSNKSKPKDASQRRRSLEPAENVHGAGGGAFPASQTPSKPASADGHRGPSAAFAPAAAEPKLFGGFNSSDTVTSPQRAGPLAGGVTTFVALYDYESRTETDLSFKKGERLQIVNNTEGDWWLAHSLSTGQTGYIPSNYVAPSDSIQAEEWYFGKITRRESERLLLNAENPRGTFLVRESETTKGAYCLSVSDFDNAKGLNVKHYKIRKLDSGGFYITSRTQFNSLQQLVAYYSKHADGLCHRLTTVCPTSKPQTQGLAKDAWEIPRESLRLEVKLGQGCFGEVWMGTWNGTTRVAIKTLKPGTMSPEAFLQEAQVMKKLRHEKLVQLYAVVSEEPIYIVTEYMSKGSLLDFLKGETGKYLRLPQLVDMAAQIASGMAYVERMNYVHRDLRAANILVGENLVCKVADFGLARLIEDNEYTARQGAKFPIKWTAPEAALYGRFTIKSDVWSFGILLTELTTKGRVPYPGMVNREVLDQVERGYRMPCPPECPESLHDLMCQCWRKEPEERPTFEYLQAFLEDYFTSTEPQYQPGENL
Chain of Tyrosine-protein kinase Lck (Homo sapiens) (P06239 2-509 limits assumed): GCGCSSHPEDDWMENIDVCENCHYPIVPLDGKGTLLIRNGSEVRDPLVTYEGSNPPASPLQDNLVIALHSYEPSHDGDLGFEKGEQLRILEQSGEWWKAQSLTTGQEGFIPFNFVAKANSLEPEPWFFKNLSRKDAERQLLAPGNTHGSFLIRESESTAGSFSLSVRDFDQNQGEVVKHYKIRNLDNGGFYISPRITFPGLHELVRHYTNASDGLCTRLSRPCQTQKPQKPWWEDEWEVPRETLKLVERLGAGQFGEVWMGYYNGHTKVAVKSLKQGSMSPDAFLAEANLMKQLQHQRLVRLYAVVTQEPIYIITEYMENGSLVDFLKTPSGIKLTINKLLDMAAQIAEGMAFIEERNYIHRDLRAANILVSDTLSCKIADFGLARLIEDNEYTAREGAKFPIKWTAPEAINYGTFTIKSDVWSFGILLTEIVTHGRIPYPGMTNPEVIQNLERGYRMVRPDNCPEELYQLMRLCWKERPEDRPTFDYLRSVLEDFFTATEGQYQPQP
Chain of Mitogen-activated protein kinase 1 (P28482 whole entry): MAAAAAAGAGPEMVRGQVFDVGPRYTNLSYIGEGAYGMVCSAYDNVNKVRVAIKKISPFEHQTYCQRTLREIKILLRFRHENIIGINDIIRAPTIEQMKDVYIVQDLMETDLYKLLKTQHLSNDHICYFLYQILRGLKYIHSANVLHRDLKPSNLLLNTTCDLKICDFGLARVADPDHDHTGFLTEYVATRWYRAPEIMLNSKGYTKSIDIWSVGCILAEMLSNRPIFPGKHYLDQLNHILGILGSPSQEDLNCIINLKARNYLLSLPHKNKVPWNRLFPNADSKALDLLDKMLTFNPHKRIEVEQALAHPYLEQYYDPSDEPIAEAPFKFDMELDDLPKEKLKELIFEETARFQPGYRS
Chain of Casein kinase I isoform gamma-1 (Q9HCP0 whole entry, canonical isoform): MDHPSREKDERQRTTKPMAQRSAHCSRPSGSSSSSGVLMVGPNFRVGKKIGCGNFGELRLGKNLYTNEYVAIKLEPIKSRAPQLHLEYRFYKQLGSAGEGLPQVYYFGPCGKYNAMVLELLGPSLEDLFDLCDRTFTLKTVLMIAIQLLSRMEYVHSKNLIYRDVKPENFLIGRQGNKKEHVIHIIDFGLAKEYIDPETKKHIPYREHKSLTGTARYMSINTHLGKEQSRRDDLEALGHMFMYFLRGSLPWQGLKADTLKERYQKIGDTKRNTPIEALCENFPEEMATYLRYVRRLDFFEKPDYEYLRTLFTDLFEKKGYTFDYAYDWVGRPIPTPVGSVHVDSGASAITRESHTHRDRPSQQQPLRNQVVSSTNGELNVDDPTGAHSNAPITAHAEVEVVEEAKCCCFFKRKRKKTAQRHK
Chain of Tyrosine-protein kinase HCK (P08631 whole entry): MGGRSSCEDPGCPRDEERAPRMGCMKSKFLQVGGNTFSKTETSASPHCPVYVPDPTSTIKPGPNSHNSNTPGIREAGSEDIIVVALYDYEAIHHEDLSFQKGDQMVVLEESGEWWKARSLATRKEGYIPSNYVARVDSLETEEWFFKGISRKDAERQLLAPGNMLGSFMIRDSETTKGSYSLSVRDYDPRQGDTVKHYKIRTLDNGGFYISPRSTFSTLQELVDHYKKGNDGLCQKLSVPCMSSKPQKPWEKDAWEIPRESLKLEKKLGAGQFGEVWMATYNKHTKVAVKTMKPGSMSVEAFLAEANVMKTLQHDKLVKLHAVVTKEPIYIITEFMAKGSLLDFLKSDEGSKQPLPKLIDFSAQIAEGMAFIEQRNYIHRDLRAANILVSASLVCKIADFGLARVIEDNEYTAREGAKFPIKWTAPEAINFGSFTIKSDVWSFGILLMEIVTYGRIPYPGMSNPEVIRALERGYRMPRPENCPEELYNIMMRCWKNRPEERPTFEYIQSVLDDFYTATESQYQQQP
Chain of Ribosomal protein S6 kinase alpha-1 (Q15418 whole entry): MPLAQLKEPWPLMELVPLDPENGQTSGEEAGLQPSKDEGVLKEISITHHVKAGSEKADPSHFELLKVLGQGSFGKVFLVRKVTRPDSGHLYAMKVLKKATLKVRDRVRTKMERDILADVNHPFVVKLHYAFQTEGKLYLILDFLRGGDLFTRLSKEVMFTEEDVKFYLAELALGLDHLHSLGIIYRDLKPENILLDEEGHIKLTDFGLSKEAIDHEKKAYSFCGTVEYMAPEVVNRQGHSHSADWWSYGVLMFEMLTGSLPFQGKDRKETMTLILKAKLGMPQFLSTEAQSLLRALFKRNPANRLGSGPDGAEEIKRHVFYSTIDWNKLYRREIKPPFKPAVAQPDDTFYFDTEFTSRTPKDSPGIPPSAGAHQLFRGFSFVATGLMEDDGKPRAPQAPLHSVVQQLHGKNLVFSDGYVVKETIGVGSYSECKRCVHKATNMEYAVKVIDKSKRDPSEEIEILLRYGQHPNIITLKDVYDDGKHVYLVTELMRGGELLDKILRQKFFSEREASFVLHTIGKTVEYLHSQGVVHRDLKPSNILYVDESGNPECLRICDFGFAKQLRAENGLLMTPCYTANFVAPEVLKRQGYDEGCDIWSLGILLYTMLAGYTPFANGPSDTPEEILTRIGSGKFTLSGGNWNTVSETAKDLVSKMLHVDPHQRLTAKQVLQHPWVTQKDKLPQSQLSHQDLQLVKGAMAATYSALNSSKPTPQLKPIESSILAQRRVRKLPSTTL
Chain of Mitogen-activated protein kinase 14 (Q16539 whole entry): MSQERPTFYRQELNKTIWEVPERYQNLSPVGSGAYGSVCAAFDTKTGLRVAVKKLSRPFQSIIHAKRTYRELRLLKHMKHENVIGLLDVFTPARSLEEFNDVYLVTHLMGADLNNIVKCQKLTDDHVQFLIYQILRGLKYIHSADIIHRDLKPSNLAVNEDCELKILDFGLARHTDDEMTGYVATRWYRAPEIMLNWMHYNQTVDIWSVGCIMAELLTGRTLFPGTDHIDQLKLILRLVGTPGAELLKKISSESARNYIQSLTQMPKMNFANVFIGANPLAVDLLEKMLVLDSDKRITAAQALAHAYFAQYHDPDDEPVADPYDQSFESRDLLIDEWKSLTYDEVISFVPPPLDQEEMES
Chain of Tyrosine-protein kinase Fyn (P06241 whole entry): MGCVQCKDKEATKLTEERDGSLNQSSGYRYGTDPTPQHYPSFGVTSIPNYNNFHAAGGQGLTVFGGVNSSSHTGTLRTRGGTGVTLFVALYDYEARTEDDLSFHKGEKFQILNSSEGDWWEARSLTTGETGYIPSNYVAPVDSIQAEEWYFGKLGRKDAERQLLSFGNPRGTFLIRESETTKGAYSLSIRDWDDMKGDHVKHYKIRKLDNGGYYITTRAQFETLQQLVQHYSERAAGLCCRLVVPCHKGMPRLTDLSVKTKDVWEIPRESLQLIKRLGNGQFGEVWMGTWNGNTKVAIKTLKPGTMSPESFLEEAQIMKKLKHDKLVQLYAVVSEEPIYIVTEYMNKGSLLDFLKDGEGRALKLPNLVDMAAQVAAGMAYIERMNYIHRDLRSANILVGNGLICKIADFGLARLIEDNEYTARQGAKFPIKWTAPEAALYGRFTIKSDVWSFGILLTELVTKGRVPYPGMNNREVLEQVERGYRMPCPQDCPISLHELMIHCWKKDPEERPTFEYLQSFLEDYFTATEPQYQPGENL
Chain of Protein kinase C beta type (P05771 whole entry): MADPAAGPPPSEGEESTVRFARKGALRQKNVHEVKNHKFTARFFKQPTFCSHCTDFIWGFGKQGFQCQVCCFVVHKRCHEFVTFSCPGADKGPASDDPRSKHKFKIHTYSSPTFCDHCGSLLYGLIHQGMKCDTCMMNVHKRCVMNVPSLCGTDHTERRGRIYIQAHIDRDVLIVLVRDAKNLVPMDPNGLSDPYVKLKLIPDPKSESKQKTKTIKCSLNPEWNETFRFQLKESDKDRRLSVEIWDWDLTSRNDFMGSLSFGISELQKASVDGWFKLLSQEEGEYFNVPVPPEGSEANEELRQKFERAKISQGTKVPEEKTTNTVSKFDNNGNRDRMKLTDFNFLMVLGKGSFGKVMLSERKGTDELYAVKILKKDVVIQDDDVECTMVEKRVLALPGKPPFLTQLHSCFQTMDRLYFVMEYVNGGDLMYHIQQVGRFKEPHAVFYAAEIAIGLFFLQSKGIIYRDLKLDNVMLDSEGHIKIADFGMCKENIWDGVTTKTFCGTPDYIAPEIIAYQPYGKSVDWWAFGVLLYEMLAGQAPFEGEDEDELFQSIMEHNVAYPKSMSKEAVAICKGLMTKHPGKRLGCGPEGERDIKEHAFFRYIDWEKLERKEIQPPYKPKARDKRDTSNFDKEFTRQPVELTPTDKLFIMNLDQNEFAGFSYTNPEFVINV
Chain of Aurora kinase B (Q96GD4 whole entry): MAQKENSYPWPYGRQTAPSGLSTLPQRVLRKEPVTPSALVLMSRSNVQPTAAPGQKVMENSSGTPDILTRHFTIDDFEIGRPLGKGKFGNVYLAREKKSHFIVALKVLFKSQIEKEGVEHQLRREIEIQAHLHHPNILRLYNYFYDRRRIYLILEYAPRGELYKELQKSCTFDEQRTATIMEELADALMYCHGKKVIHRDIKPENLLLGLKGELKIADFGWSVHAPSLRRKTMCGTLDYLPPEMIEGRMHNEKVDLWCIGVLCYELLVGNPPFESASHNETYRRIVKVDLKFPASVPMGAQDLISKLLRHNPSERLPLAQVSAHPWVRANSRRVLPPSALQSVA

Turning to `CC1(C)CC(NC(=O)c2cccc(-c3cc4nccc(Nc5cccc(O)c5)n4n3)c2)CC(C)(C)N1[O]`, the IC50 in assay [1] was 0.005 µM; in assay [2], 2.9 µM; in assay [3] it was 0.016 µM; in [4], above 60 µM; in assay [5], above 50 µM; in assay [6] it was 1.3 µM. The 50% inhibitory concentration (IC50) was 0.038 µM in assay [8]; above 50 µM in [9]; above 50 µM in [10]; 0.007 µM in assay [11]; above 50 µM in assay [12]; 0.005 µM in assay [14]. In addition, the IC50 in assay [15] was above 50 µM; in assay [16], above 50 µM; in assay [17], 0.0033 µM; in assay [18], 0.005 µM; in assay [19] it was 0.024 µM; in assay [20], above 50 µM. Moreover, in assay [21], the IC50 is above 50 µM. Moreover, the result in assay [7] and in assay [13] was Active.

As to `O=C(O)c1ccccc1Nc1ccccc1`, the result in [22] was inactive. In addition, the outcome in assay [13] and in [23] was Active.

For the molecule `O=C(Cc1ccc(-c2ccc(OCCN3CCOCC3)cc2)cn1)NCc1ccccc1` [TIRBANIBULIN], the outcome in assay [7] and in assay [22] was inactive. Moreover, the result in assay [13] and in assay [23] was Active. In addition, the half-inhibitory concentration (IC50) in [24] was 40 µM; in assay [14] it was above 20 µM.

The term IC50 denotes the concentration that inhibits the measured activity by half. A higher IC50 goes with weaker potency in that assay.
